In the library only some 27% were active in any assay of this set; here they are far more common.
CYP2C19 activ: cytochrome P450 2C19 (human) activation. 96,000 tested, under 10 active. P33261. activation factor at 5 µM. recombinant CYP2C19, luciferin-H EGE luminescence; hits give high values; 0 = fully inhibited enzyme, 1 = untreated enzyme;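 active means activation factor of at least 2 at 5 µM in the primary screen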;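 further: 0 = wells with 2.5 mM tranylcypromine and 1 = vehicle-only wells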
Target sequence (P33261 whole entry, looked up): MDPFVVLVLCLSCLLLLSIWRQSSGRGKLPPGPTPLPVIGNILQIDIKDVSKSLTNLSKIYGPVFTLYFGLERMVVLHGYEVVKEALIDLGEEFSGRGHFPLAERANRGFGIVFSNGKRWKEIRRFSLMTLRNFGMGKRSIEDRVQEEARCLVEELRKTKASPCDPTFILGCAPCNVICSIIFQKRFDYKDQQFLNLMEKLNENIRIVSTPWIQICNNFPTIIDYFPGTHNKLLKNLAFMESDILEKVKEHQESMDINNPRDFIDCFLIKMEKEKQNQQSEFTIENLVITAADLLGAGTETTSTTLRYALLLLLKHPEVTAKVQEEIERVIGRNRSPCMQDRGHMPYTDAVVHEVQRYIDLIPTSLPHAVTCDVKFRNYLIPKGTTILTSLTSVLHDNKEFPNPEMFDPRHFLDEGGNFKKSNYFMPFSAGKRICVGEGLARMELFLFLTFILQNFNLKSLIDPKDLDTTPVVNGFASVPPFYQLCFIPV
Cav32 inh: human Cav3.2 channel inhibition, primary screen; Cav3.2-expressing cells, Fluo-4 calcium fluorescence FDSS; hits give low values; B-score at 10 µM; actives 4% (n = 100,000); AID 449739;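 active means single-dose well whose peak fluorescence ratio is a statistical outlier from its plate by either plate-standardised score or position-corrected B-score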
CYP2C9 act: CYP2C9 (human) activation; recombinant CYP2C9, luciferin-H conversion, luminescence; hits give high values; factor 1 = untreated enzyme, 0 = blocked; P11712; actives 1.4% (n = 96,000); activation factor at 5 µM; AID 1024;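 active means activation factor of 2 or more for CYP2C9 at a 5 µM dose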;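 further: 0 = sulfaphenazole-blocked wells and 1 = vehicle-only wells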
CYP2C9 inh: blocks human cytochrome P450 2C9. P11712. AID 777. inhibition, % at 5 µM. actives 20% (n = 96,000). CYP2C9 Supersomes, luciferin-H conversion, luminescence;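 active means blocking of liver enzyme CYP2C9 beyond about 50% at 5 µM, limit read from the data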
CYP2C19 inhib: human CYP2C19 inhibition; P33261; CYP2C19 Supersomes, luciferin-H EGE luminescence, 30 min; inhibition, % at 5 µM; actives 21% (n = 96,000);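 active means CYP2C19 inhibition above a set limit at 5 µM in the primary screen, cut at about 50% in these data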;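 further: plate controls were negative control wells for no effect and 2.5 mM tranylcypromine positive control for full effect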
HIV Rev-RRE inh: disrupts HIV-1 Rev binding to RRE RNA; P05866; Rev peptide-RRE RNA binding, FRET; inhibition, % at 8 µM; actives 0.79% (n = 97,000);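 active means inhibition above the screen-wide mean plus 3 SD, cut at about 35% in these data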;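 further: 0% = median DMSO wells and 100% = median Neomycin B control wells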
Target sequence (P05866 whole entry, looked up): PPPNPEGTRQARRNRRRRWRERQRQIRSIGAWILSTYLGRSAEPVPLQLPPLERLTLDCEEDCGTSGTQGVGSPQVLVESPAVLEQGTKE
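Test system: Cy5-tagged RRE RNA duplex with fluorescein-tagged Rev peptide; Probe or stimulus: labelled Rev peptide; Schedule: 5 min preincubation and 15 min binding, 25 °C; Signal: FRET fluorescence readout; Evaluation: % inhibition from 671/540 nm acceptor-to-donor ratio, scaled between controls; Control set: DMSO and neomycin B.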
* hit, by the source's call; / = no result given; [ ] = dose if it differs, or a comment.

SMILES | CYP2C19 activ | Cav32 inh | CYP2C9 act | CYP2C9 inh | CYP2C19 inhib | HIV Rev-RRE inh
CCC(CO)n1c(SCc2cc(=O)oc3cc(C)ccc23)nc2ccccc2c1=O (stereo unspecified) | 0 | -3.5 | 0 | 98* | 97* | 12
O=S1(=O)CCC(SCc2nc3sccn3c2Br)C1 (stereo unspecified) | 0.6 | 0.032 | 1.2 | -21 | 42 | 3
Cc1cccc(C)c1NC1=NC2(CCCCC2)N=C(N)N1 | 1.1 | 0.1 | 1 | -1 | -6 | 0
COc1cccc(NC(=O)c2ccc3c(c2)N(CC(=O)N2CCCCC2)C(=O)C(C)(C)O3)c1 | 0.9 | 1.6 | 0.4 | 64* | 12 | -2
Cc1ccc(O)c(-c2cc(-c3ccccc3C)[nH]n2)c1 | 0.2 | -3 | 0 | 98* | 82* | 13
COc1cccc(N(CC(=O)Nc2ccccc2C)S(C)(=O)=O)c1 | 0.4 | 1 | 0.8 | 17 | 63* | 3
COc1cccc(-c2nn(C)c3sc(C(=O)NCc4ccc5c(c4)OCO5)cc23)c1 | 0.2 | -1.8 | 0.1 | 87* | 76* | 4
C=CCC(Nc1ccco1)c1ccccc1 (stereo unspecified) | 1.1 | -0.59 | 1.1 | -10 | -10 | 3
CCOc1ccc(C2C(C(=O)c3ccco3)=C(O)C(=O)N2CCN(C)C)cc1 (stereo unspecified) | 0.8 | / | 0.6 | 44 | 24 | 13
CC(C)Cc1cc(C(=O)N2N=C(C(F)F)CC2(O)C(F)F)c2ccccc2n1 (stereo unspecified) | / | -7* | / | / | / | 10
O=[N+]([O-])c1c(NCCCO)cc(Sc2nc3ccccc3s2)c2nonc12 | 0.8 | / | 0.9 | 8 | 24 | 3
CN1CCc2c(sc3c2C(=O)NC(c2cn(Cc4ccccc4)c4ccccc24)N3)C1 (stereo unspecified) | 0.3 | 0.14 | 0.2 | 79* | 69* | 79*
C=CCn1c(N)nc2ccccc21 | 1 | 0.02 | 0.8 | 23 | -1 | 10
O=C1c2ccccc2C(=O)N1CCSc1nncs1 | 0.9 | 0.77 | 0.9 | 8 | 10 | 6
COc1cccc(C2=NC(C)(C)NC(c3ccccc3O)C2)c1 (stereo unspecified) | 0.7 | / | 0.5 | 48 | 33 | 9
CC(=O)OC(C(=O)NCc1ccc(F)cc1)c1ccccn1 (stereo unspecified) | 1.1 | 0.89 | 1.2 | -17 | -8 | 10
O=C(Nc1ccc(Cl)cc1-c1nc2ccccc2s1)c1ccco1 | 1.1 | -0.81 | 0.9 | 12 | -15 | 4
COc1ccc(CN2C(=O)c3cccnc3C2Nc2cc(Cl)ccc2OC)cc1 (stereo unspecified) | 0.4 | -0.72 | 0.5 | 48 | 63* | /
O=[N+]([O-])c1cc(C(F)(F)F)ccc1Sc1ccc2ccccc2n1 | 1 | 0.45 | 1 | -3 | -2 | 19
CCN1C2=C(C(=O)CCC2)C(c2ccc(O)cc2)C2=C1CCCC2=O | 1.1 | -0.14 | 1 | -4 | -7 | 3
O=c1nc(/C=C/c2cc([N+](=O)[O-])ccc2Cl)cc(C(F)(F)F)[nH]1 | 1 | -1.6 | 0.2 | 81* | -3 | 7
C/C(Sc1nnc(Cc2ccccc2)o1)=C(/O)c1ccccc1 | 0.4 | -0.26 | 0.3 | 68* | 61* | -1
CCOC(=O)C1CCCN(c2c(NCCCN3CCCC(C)C3)c(=O)c2=O)C1 (stereo unspecified) | 1 | -1.2 | 0.9 | 10 | 2 | 8
CC1(c2nnc(-c3ccncc3)o2)CC(c2cccc(Cl)c2)=NO1 (stereo unspecified) | / | 0.008 | / | / | / | /
COCCN(C(=O)CCCC(=O)Nc1ccccn1)C(C(=O)NC1CCCCC1)c1ccc(C)cc1 (stereo unspecified) | 0.4 | -1.9 | 0.4 | 56* | 64* | 4
SMILES | CYP2C19 activ | Cav32 inh | CYP2C9 act | CYP2C9 inh | CYP2C19 inhib | HIV Rev-RRE inh
COC(=O)CCCCCCCCC(=O)Nc1nc2ccccc2s1 | 0.4 | -1.6 | 0.2 | 82* | 63* | 1
CCS(=O)(=O)NCc1csc(-c2ccccc2)n1 | 0.3 | 0.83 | 1 | 0 | 70* | /
CC(C)(C)NC(=O)CSc1nccn1Cc1ccccc1 | 0.6 | -0.23 | 0.9 | 12 | 44 | 7
O=c1cc(-c2ccccc2)[nH]n1-c1ccc([N+](=O)[O-])cc1 | 0.8 | -4* | 0.9 | 6 | 17 | 1
COc1ccc(N2CC(C(=O)O)CC2=O)cc1 (stereo unspecified) | / | 0.034 | / | / | / | 12
CCSc1nc(N)nc(-c2cccs2)c1C#N | 0.6 | / | 0.3 | 72* | 37 | 8
Cc1c(C=O)cnn1CCC(=O)O | / | -0.26 | / | / | / | 3
COC(C[C@H]1O[C@@H]1C(=O)[C@H](C)OCc1ccccc1)OC | / | 0.92 | / | / | / | /
O=S(=O)(NCc1ccc(Cl)cc1)c1ccc(Cl)nc1 | 0.1 | -0.77 | 0.8 | 17 | 90* | 3
CCCNS(=O)(=O)c1ccc(NC(=O)c2cccnc2)cc1 | 0.6 | 0.47 | 0 | 98* | 38 | 9
Cc1nc(C)c(C(=O)Nc2ccc(Oc3ccccc3)cc2)o1 | 0.9 | 0.017 | 0.8 | 17 | 13 | 3
COCCNC(=O)c1cc(-c2ccc(Cl)c(Cl)c2)on1 | 1.2 | 0.066 | 1 | -4 | -16 | /
CC(C)c1nc(SCc2c(F)cccc2Cl)c2c(=O)n(C)c(=O)n(C)c2n1 | 1 | -1.9 | 0.3 | 67* | 1 | 8
N#CCCN/N=C(/Cc1nc2ccccc2[nH]1)c1ccc(Cl)cc1 | 0 | -3.2 | 0.2 | 75* | 98* | 11
Cc1c(N=Cc2ccc(-c3ccc(Cl)cc3)o2)c(=O)n(-c2ccccc2)n1C | 0.4 | 0.11 | 0.8 | 18 | 59* | /
CCCCC1=CC2=C(c3ccco3)C(=O)C(C)(OC(=O)c3ccc(OC)cc3)C(=O)C2=CN1Cc1ccco1 (stereo unspecified) | / | -2.8 | / | / | / | /
Cc1ccc(-c2noc(C3CCCN(C(=O)C4CCCCC4)C3)n2)o1 (stereo unspecified) | 0.5 | -0.068 | 0.4 | 60* | 53* | 6
CCOC(=O)C1=C(C)NC(=O)NC1c1c(O)ccc2ccccc12 (stereo unspecified) | 0.1 | -0.75 | 1 | -5 | 86* | 6
O=C(NCc1ccc2c(c1)OCO2)c1cc2c(s1)CSC2 | / | -0.45 | / | / | / | /
Cc1noc(C(=O)N2CCN(c3ccc(F)cc3)CC2)c1Cl | / | -1.5 | / | / | / | /
COc1ccc(C(=O)N2c3cc4c(cc3C(C)=CC2(C)C)OCO4)cc1 | 0.1 | -1.1 | 0 | 95* | 92* | 10
CC(C)(C)C(=O)[C@@H]1[C@@H]2C(=O)N(C3CCCCC3)C(=O)[C@@H]2[C@H]2c3ccccc3C=CN12 | 0.3 | / | 0.2 | 82* | 66* | 2
CCc1cc(C(=O)NNC(=S)Nc2cccc(C)c2)cs1 | / | -2.2 | / | / | / | -1
O=C1C(Cl)=C(NCCc2ccccc2)C(=O)N1CCc1ccccc1 | 1 | 0.67 | 0.9 | 13 | -3 | 9

Source: PubChem BioAssay
